The nature of experiment [1]: (§1) Activation of ATP-sensitive potassium channel in human aortic smooth muscle cells assessed as membrane hyperpolarization by DiBAC4(3) dye-based spectrofluorimetric analysis. In a few lines: (§2)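 HASMCs grown in medium 231 with SMGS at 37 °C, 5% CO2, seeded on gelatin 24 h before use. Loaded 1 h with 2.5 μM DiBAC4(3) in HEPES buffer pH 7.4 at room temperature. Fluorescence read at ex 488 / em 520 nm before and after compound. Relative fluorescence decrease (Ft−F0)/F0 expressed as % of the 100 μM LCRK effect. pEC50 derived; six replicates.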

The species entered for experiment [2] is Homo sapiens. The experiment is described as §1. In short, it runs like this: as §2
Experiment [3] deals with Aorta. In words: Vasorelaxant activity in Wistar rat endothelium-denuded aortic rings assessed as reduction of KCl-induced contraction relative to control. The experiment is classed as functional. In short, it runs like this:
(§3)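 Thoracic aortic rings from male Wistar rats (250−350 g), endothelium removed. Removal confirmed by <10% relaxation to 10 μM ACh. Rings contracted with 25 mM KCl; at plateau, test agent added cumulatively in 3-fold increasing concentrations. DMSO stocks (10 mM) diluted in water. Emax given as % of KCl tone; pIC50 is the half-reduction of tone; 5−10 experiments.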

For experiment [4], the species on record is Homo sapiens. The experiment is described as follows: Activation of ATP-sensitive potassium channel in human aortic smooth muscle cells assessed as membrane hyperpolarization at 10 uM by DiBAC4(3) dye-based spectrofluorimetric analysis in presence of glibenclamide. In a few lines:
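Same DiBAC4(3) setup in HASMCs (2.5 μM dye, 1 h loading, pH 7.4, ex 488 / em 520 nm). Glibenclamide was added 10 min before the test agent. Relative fluorescence decrease expressed as % of the 100 μM LCRK maximal effect; six replicates.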

Experiment [5] is filed under the species Rattus norvegicus. The experiment is described as follows: Activation of ATP-sensitive potassium channel in Wistar rat pancreatic islets assessed as reduction in high glucose-induced insulin secretion after 1 hr by radioimmunoassay. In a few lines: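 Islets from male Wistar rats (200−250 g), collagenase isolation, cultured 24 h in RPMI (5.6 mM glucose). Batches of 10 islets preincubated 30 min in KRH pH 7.4 with 2.8 mM glucose and 1% BSA, then incubated 1 h with 2.8 or 16.7 mM glucose ± test agent at 1 to 1000 nM. Released insulin measured by RIA. At least five replicas.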

For experiment [6], the system named is Aorta. In words: Vasorelaxant activity in Wistar rat endothelium-denuded aortic rings assessed as reduction of KCl-induced contraction. Format: functional, tissue-based. In short, it runs like this: as §3
The species entered for experiment [7] is Homo sapiens. In words: Activation of ATP-sensitive potassium channel in human aortic smooth muscle cells assessed as membrane hyperpolarization at 0.1 to 100 uM by DiBAC4(3) dye-based spectrofluorimetric analysis relative to LCRK. In a few lines: as §2
Experiment [8] relates to Aorta. The experiment is described as follows: Vasorelaxant activity in Wistar rat endothelium-denuded aortic rings assessed as reduction of KCl-induced contraction in presence of glibenclamide relative to control. The experiment is classed as functional. In short, it runs like this:
(§4)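 Endothelium-denuded Wistar rat aortic rings; 1 μM glibenclamide added before the 25 mM KCl contraction, then test agent added cumulatively in 3-fold increasing concentrations. Vasorelaxation expressed as % of KCl-induced tone; pIC50 from the half-reduction of tone; 5−10 experiments.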

Experiment [9] concerns Aorta. The experiment is described as follows: Vasorelaxant activity in Wistar rat endothelium-denuded aortic rings assessed as reduction of KCl-induced contraction in presence of glibenclamide. The experiment is classed as functional, tissue-based. In a few lines:
as §4

Experiment [10] concerns Aorta. In words: Vasorelaxant activity in Wistar rat endothelium-denuded aortic rings relative to LCRK. Format: functional. In a few lines: as §3
The species named for experiment [11] is Rattus norvegicus. The experiment is described as follows: Activation of ATP-sensitive potassium channel in Wistar rat pancreatic islets assessed as reduction in high glucose-induced insulin secretion at 80 uM after 1 hr by radioimmunoassay in presence of glibenclamide. In short, it runs like this: (§5)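 Islets from male Wistar rats (200−250 g), isolated by collagenase duct cannulation with density-gradient purification and cultured 24 h in RPMI (5.6 mM glucose). Ten islets per well were preincubated 30 min in KRH pH 7.4 with 2.8 mM glucose and 1% BSA, then incubated 1 h with 16.7 mM glucose ± glibenclamide 1 μM. Released insulin was measured by RIA, at least five replicas.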

The species named for experiment [12] is Rattus norvegicus. The experiment is described as follows: Activation of ATP-sensitive potassium channel in Wistar rat pancreatic islets assessed as reduction in high glucose-induced insulin secretion at 80 uM after 1 hr by radioimmunoassay. In short, it runs like this: as §5

Activity calls are given as the source filed them. The rule behind the calls is not given here.

`CC(=O)c1ccc2c(c1)N(C1=CCCC1=O)CC(C)(C)S2`: the EC50 in experiment [1] was 117 nM. For the same molecule, the Activity entry in experiment [2] was “Dose-dependent effect”. The Emax in [3] came to 88%; in [7] it was 103%; in experiment [8] it was 77%. The result in [4] and in experiment [5] was inactive. The IC50 was 1.45 nM in experiment [6] and 56.2 nM in experiment [9]. For the same molecule, the Ratio in experiment [10] is 100.

Consider `CC1(C)CSc2ccc(C(F)(F)F)cc2N1C1=CCCC1=O`, for which the Emax in experiment [3] was 89%. For the same molecule, the IC50 in experiment [6] is 66.1 nM.

On to `CC1(C)CN(C2=CCCC2=O)c2ccccc2S1`, for which the Emax was found to be 90% in [3] and 61% in experiment [8]. In addition, the IC50 is 724 nM in [6] and 20900 nM in experiment [9].

On to `CC1CN(C2=CCCC2=O)c2cc(C(F)(F)F)ccc2S1` (stereo not given), for which, in experiment [1], the half-maximal effective concentration (EC50) is 135 nM. Further, the Activity result in [2] was “Dose-dependent effect”. For the same molecule, the Emax turned out to be 94% in [3], 106% in [7] and 63% in [8]. In addition, in experiment [4], the result was inactive. The IC50 in [6] was 8.32 nM; in [9], 708 nM. Besides, the Ratio in experiment [10] is listed as 10.

As to `Cc1ccc2c(c1)N(C1=CCCC1=O)CC(C)(C)S2`, the Emax in [3] stood at 89%; in experiment [8] it was 78%. Also, the half-maximal inhibitory concentration (IC50) in experiment [6] is 933 nM; in [9] it was 19500 nM.

Consider `CCc1ccc2c(c1)N(C1=CCCC1=O)CC(C)(C)S2`, for which, in [1], the EC50 was 7410 nM. Further, the Activity result in experiment [2] was “Dose-dependent effect”. Also, the Emax was found to be 97% in experiment [3], 98% in [7] and 69% in [8]. Further, the outcome in [4] and in experiment [5] was inactive. The IC50 in experiment [6] was 155 nM; in [9], 6460 nM.

`CC1(C)Oc2ccc(C#N)cc2[C@@H](N2CCCC2=O)[C@@H]1O` [LEVCROMAKALIM]: the EC50 in [1] was 5370 nM. In addition, the Emax in experiment [3] was 99%; in experiment [8], 93%. Besides, the result in experiment [4] was inactive. The figures for the IC50 in experiment [6] and in experiment [9] were 324 nM and 2510 nM, respectively.

`CC1=Nc2ccc(Cl)cc2S(=O)(=O)N1`: the outcome in experiment [11] was inactive. Also, the outcome in [12] was Active.

As for `CC1(C)CN(C2=CCCC2=O)c2cc(N)ccc2S1`, the maximal effect (Emax) in [3] came out at 96%. Moreover, the IC50 in experiment [6] is 3980 nM.

As for `CC(C)CN(CC(C)C)S(=O)(=O)c1ccc2c(c1)N(C1=CCCC1=O)CC(C)(C)S2`, the Emax in experiment [3] turned out to be 85%. In addition, in [6], the half-maximal inhibitory concentration (IC50) was 794 nM.

As to `O=C1CCC=C1N1CCSc2ccc(C(F)(F)F)cc21`, the Emax in [3] came out at 94%; in [8] it was 64%. For the same molecule, the values for the IC50 in [6] and in experiment [9] were 537 nM and 23400 nM, respectively.

Turning to `CC1(C)CN(C2=CCCC2=O)c2cc(C(F)(F)F)ccc2S1`, the Emax was 92% in experiment [3] and 96% in [8]. Further, the IC50 in [6] is 0.0417 nM; in experiment [9], 8.32 nM.

For the molecule `CC(=O)Nc1ccc2c(c1)N(C1=CCCC1=O)CC(C)(C)S2`, in [3], the Emax was 97%. Also, the IC50 in experiment [6] is 6610 nM.

One may read the EC50 as the concentration that produces a half-maximal response. By Emax is commonly meant the greatest response seen or fitted, relative to the assay's reference. By IC50 is commonly meant the concentration that inhibits the measured activity by half.

Source of the values: ChEMBL document CHEMBL2380266, “1,4-Benzothiazine ATP-sensitive potassium channel openers: modifications at the C-2 and C-6 positions” (J Med Chem, 2013).
